Here are results for 4 molecules from ChEMBL document CHEMBL1151972, “Cytotoxic asterosaponins capable of promoting polymerization of tubulin from the starfish Culcita novaeguineae” (J Nat Prod, 2009).

For test [1], the target named is T1, Tubulin (Sus scrofa) (UniProt P02554+P02550). The test can be described thus: Induction of pig brain tubulin polymerization assessed as end point promote coefficient at 8.9 uM by first high-throughput screening end-point assay. In a few lines: (§1)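 Tubulin prepared from pig brain; first high-throughput screening step. Polymerization followed by turbidity, end-point reading of the absorbance change at 350 nm, expressed as Pe (percent end-point promote coefficient). Samples above 20% Pe counted as active. Three independent experiments, eight replicate wells each.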

The target of test [2] is T1, Tubulin (Sus scrofa). In words: Induction of pig brain tubulin polymerization assessed as kinetic promote coefficient at 8.9 uM by first high-throughput screening end-point assay.
The test system of a further test is K562. In words: Cytotoxicity against human K562 cells after 72 hrs by MTT assay. Format: functional, cell-based. The note with it: K562, 72 h. In a few lines: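 Human leukemia K-562 cells; MTT colorimetric viability assay after 72 h exposure. IC50 read from dose-response curves as the concentration giving 50% lower absorbance than control cells. Mean of three independent experiments, triplicate wells per concentration.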
On the technique in general: Tetrazolium dyes change colour on reduction, which living cells bring about.

The test system of the next test is Bel-7402. The test can be described thus: Cytotoxicity against human Bel7402 cells after 72 hrs by SRB assay. Format: functional, cell-based. The note with it: Bel-7402, 72 h. In a few lines:
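Human hepatoma BEL7402 cells; sulforhodamine B protein-staining assay after 72 h exposure. Dose-response curves plotted. IC50 = concentration giving 50% reduction in absorbance relative to control cells. Three independent experiments, each concentration in three replicate wells.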
A general note: The SRB assay estimates cell density from bound dye.

Test [3] addresses T1, Tubulin (Sus scrofa). In words: Induction of pig brain tubulin polymerization assessed as end point promote coefficient at 11.7 uM by first high-throughput screening end-point assay. In a few lines: as §1
In test [4] the target is T1, Tubulin (Sus scrofa). In words: Induction of pig brain tubulin polymerization assessed as kinetic promote coefficient at 11.7 uM by first high-throughput screening end-point assay.
The target in test [5] is T1, Tubulin (Sus scrofa). The test can be described thus: Induction of pig brain tubulin polymerization assessed as end point promote coefficient at 9.3 uM by first high-throughput screening end-point assay. Summed up: as §1
Test [6] concerns the target T1, Tubulin (Sus scrofa). The test can be described thus: Induction of pig brain tubulin polymerization assessed as kinetic promote coefficient at 9.3 uM by first high-throughput screening end-point assay.

pIC50: −log10 of the molar value.

T1 sequence (P02550 whole entry, looked up): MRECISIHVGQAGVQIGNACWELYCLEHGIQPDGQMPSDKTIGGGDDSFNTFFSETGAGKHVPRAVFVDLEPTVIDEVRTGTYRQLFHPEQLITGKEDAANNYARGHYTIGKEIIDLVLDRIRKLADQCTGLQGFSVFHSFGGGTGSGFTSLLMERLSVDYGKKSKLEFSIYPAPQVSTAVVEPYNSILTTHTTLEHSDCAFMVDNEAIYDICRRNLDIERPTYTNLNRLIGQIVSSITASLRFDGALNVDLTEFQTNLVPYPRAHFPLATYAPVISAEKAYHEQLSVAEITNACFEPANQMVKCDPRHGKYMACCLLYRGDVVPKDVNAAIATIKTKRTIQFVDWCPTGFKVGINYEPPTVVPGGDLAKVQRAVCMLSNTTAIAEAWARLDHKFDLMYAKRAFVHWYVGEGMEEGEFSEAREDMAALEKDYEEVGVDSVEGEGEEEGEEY
T1 sequence (P02554 whole entry, looked up): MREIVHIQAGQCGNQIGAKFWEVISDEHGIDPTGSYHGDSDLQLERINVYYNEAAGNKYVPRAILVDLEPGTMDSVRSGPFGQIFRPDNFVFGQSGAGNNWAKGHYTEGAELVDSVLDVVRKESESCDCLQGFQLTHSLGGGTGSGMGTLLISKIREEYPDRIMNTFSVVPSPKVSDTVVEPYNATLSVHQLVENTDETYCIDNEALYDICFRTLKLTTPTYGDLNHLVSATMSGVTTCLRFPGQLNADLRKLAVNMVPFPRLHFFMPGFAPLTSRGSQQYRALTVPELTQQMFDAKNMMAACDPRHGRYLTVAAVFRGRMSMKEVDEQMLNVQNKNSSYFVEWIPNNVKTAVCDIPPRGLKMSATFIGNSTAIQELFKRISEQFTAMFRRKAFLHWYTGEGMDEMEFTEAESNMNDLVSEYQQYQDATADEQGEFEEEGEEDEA

What is called pIC50 is −log10 of the IC50, conventionally taken in molar units. High values mean a low IC50, low ones a high IC50. Take `CO[C@@H]1[C@@H](O)[C@H](O[C@H]2[C@H](O[C@@H]3[C@@H](O)[C@H](O[C@H]4C[C@@H]5C(=CC[C@]6(C)[C@@H]([C@H](C)/C=C/[C@@H](C)[C@@H](C)C(=O)NCCS(=O)(=O)O)CC[C@@H]56)[C@@]5(C)CC[C@H](OS(=O)(=O)O)C[C@H]45)O[C@H](CO)[C@H]3O)OC[C@@H](O)[C@@H]2O)O[C@H](C)[C@H]1O` [NOVAEGUINOSIDE D]: the Activity was 23% at Tubulin (Sus scrofa) [1] and 85% at Tubulin (Sus scrofa) [2]. The pIC50 with K562 is 5.34; in the test with Bel-7402, 5.39.
Consider `CC(=O)O[C@H]1C(=O)[C@@]2(C)[C@H]([C@H](OC(=O)c3ccccc3)[C@]3(O)C[C@H](OC(=O)[C@H](O)[C@@H](NC(=O)c4ccccc4)c4ccccc4)C(C)=C1C3(C)C)[C@]1(OC(C)=O)CO[C@@H]1C[C@@H]2O`, for which the Activity at Tubulin (Sus scrofa) [3] was 32%; on Tubulin (Sus scrofa) [4], 100%.
As to `CO[C@@H]1[C@@H](O)[C@H](O[C@H]2[C@H](O[C@@H]3[C@@H](O)[C@H](O[C@H]4C[C@@H]5C(=CC[C@]6(C)[C@@H]([C@H](C)CC[C@H](OS(=O)(=O)O)C(C)C)CC[C@@H]56)[C@@]5(C)CC[C@H](OS(=O)(=O)O)C[C@H]45)O[C@H](CO)[C@H]3O)OC[C@@H](O)[C@@H]2O)O[C@H](C)[C@H]1O` [NOVAEGUINOSIDE C], the Activity at Tubulin (Sus scrofa) [5] amounted to 42%; at Tubulin (Sus scrofa) [6], 149%. Besides, the pIC50 was 5.89 in the test with K562 and 6.15 in the test on Bel-7402.
In the case of `CC[C@@]1(O)C(=O)OCc2c1cc1n(c2=O)Cc2cc3cc(O)ccc3nc2-1` [HYDROXYCAMPTOTHECIN], the values for the pIC50 with K562 and in the test on Bel-7402 were 6.74 and 6.40, respectively.
